concentration, Activity and IC50 data for two compounds are collected here from ChEMBL document CHEMBL1137574, “Synthesis and structure-activity relationship for a novel class of potent and selective carbamate-based inhibitors of hormone selective lipase with acute in vivo antilipolytic effects” (J Med Chem, 2007).

Activity calls are given as the source filed them. No cut-off for these calls is given here.

Data set [1] is described as follows: Drug level in Sprague-Dawley rat at 10 mg/kg, po after 1 hr. Format: ADME, organism-based. Details: dose 10 mg/kg, route oral. The settings on record: in vivo, read-out: Drug uptake. In short, it runs like this:
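Overnight-fasted male Sprague-Dawley rats received 10 mg/kg p.o. (n = 4). Plasma from orbital blood was collected into EDTA/NaF tubes, stored at -80 °C, and drug measured by turbulent-flow chromatography–MS/MS against plasma calibration curves (10-3000 ng/mL).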

In data set [2] the target is T1, Lipoprotein lipase (Bos taurus) (UniProt P11151).
T1 sequence (whole entry): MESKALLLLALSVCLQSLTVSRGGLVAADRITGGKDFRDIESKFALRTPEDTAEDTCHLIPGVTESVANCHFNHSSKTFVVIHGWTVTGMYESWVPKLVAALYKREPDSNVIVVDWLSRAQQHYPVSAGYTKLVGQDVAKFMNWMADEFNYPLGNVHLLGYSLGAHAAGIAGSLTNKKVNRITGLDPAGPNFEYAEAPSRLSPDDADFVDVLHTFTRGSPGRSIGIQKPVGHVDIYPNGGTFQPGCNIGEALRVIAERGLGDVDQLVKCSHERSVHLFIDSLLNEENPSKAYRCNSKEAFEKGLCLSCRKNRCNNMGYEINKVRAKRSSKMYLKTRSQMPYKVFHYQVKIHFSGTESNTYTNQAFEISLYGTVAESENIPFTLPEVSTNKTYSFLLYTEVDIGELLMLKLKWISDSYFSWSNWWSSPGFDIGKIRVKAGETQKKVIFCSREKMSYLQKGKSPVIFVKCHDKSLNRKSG
In words: Inhibition of bovin lipoprotein lipase. The gist of the method:
(§1)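 Lipase inhibition (pancreatic, bovine lipoprotein, human hepatic) used a fluorochrome (NBD)-labelled triacylglyceride substrate. Inhibitor at six concentrations, 5-fold dilutions from a maximum of 100 µM, each point the mean of two measurements. IC50 from sigmoidal variable-slope nonlinear regression.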

The target in data set [3] is T2, Pancreatic triacylglycerol lipase (Homo sapiens) (UniProt P16233).
T2 sequence (whole entry): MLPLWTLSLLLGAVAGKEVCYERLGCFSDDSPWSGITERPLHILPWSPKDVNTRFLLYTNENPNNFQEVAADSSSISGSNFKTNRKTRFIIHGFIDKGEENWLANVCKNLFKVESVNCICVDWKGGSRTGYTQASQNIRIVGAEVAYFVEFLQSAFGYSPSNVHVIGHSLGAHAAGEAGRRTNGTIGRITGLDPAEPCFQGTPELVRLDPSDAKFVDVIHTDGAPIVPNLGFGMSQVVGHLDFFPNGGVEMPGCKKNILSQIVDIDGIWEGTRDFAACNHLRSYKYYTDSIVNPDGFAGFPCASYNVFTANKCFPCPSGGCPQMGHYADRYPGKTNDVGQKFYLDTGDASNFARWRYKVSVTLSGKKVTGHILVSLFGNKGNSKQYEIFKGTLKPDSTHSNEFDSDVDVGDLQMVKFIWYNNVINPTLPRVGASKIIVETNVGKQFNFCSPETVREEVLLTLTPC
In words: Inhibition of Pancreatic lipase. In short, it runs like this:
as §1

Another data set deals with Cytochrome P450 2D6 (Homo sapiens, UniProt P10635). As to the kind of experiment: Inhibition of CYP2D6 in human liver microsome. It is filed as ADME. The settings on record: microsomes. In short, it runs like this:
(§2)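 Pooled human liver microsomes (0.1 mg, ≥15 donors) incubated 10 min at 37 °C with 1 mM NADPH and test compound at 20 µM, in triplicate. Substrates at Km: CYP1A2, 14C-phenacetin 40 µM; CYP2D6, 14C-dextromethorphan 3 µM. Conversion read by charcoal extraction then scintillation counting of the supernatant.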

Another data set addresses Cytochrome P450 2C9 (Homo sapiens, UniProt P11712). In words: Inhibition of CYP2C9 in human liver microsome. It is filed as ADME. The settings on record: microsomes. (In general: Liver microsomes are vesicles of endoplasmic reticulum, rich in cytochrome P450 enzymes.)
For data set [4], the species on record is Homo sapiens. In words: Inhibition of butyrylcholine lipase.
A further data set has as its target T3, Cytochrome P450 1A2 (Homo sapiens, UniProt P05177).
T3 sequence (P05177 whole entry): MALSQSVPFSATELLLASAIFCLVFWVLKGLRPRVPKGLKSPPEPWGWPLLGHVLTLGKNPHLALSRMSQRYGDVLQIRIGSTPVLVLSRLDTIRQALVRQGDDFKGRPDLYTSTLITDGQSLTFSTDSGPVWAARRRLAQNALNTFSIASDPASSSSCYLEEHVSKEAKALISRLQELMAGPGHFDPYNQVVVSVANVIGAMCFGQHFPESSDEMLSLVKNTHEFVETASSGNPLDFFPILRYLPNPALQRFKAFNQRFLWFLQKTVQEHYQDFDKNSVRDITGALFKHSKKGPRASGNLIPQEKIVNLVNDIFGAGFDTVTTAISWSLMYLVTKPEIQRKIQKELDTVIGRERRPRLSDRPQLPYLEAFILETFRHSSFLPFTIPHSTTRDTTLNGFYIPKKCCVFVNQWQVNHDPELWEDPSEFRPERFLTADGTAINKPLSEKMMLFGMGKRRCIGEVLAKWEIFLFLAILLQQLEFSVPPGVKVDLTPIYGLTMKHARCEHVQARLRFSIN
In words: Inhibition of CYP1A2 in human liver microsome. Format: ADME. The settings on record: microsomes. In short, it runs like this: as §2

The species named for data set [5] is Homo sapiens. In words: Inhibition of acetylcholine lipase.
The target of a further data set is Cholinesterase (Homo sapiens, UniProt P06276). As to the kind of experiment: Inhibition of butyrylcholine esterase.
Cholinesterase, sequence (P06276 whole entry): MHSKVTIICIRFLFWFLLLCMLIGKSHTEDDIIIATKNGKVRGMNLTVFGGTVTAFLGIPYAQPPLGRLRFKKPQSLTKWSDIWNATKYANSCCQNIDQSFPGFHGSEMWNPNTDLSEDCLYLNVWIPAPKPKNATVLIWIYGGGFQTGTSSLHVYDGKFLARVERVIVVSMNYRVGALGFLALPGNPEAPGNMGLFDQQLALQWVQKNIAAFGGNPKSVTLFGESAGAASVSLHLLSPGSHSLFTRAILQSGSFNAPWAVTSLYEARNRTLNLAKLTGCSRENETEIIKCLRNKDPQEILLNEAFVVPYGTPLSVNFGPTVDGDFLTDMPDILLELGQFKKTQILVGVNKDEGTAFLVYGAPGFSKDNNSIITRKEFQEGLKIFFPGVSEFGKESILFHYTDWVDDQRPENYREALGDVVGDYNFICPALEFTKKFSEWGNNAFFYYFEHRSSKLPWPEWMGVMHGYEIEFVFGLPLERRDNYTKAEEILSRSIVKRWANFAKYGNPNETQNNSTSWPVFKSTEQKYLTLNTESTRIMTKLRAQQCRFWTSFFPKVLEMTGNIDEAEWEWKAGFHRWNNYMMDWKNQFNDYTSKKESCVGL

Cytochrome P450 2C9, sequence (P11712 whole entry): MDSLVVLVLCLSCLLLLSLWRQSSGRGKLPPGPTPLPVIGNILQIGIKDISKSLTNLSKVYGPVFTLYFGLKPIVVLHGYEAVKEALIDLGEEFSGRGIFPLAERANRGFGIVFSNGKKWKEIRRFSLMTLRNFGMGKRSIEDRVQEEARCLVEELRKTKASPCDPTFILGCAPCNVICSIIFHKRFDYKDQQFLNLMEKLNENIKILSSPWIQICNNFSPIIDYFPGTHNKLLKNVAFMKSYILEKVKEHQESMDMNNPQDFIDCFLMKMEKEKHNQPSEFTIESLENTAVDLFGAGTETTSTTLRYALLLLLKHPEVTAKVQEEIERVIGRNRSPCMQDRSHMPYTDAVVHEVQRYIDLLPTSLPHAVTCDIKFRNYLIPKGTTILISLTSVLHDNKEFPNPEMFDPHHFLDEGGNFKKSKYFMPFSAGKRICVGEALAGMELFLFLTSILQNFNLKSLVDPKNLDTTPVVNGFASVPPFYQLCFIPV
Cytochrome P450 2D6, sequence (P10635 whole entry): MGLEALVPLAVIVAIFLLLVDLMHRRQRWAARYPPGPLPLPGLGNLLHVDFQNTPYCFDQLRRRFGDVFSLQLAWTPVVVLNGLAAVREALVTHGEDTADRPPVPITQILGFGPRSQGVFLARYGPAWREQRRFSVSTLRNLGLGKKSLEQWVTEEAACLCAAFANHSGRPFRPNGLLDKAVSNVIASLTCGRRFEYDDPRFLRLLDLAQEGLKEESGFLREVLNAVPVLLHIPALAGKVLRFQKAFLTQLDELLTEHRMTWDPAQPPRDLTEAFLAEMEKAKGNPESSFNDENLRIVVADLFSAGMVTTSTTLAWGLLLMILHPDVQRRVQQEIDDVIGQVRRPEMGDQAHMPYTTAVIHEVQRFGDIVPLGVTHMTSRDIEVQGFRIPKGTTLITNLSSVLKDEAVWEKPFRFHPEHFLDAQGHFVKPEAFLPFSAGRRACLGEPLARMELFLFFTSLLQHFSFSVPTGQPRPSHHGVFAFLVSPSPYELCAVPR

Turning to `O=C(Oc1ccc(Oc2ccc(C(F)(F)F)cn2)cc1)N1CCC(O)CC1`, the concentration at 1 h in [1] turned out to be 3200 ng/mL. The result (in data set [2]; in data set [3]; in the data set listed under Homo sapiens [4]; in the data set filed under Homo sapiens [5]) was inactive. The Activity result on Cytochrome P450 2D6, at Cytochrome P450 2C9 and at Cytochrome P450 1A2 was “Not Active” throughout. The IC50 at Cholinesterase is greater than 50 µM.

For the compound `O=C(Oc1ccc(Oc2ccc(C(F)(F)F)cn2)cc1)N1CCC(CO)CC1`, the concentration at 1 h in data set [1] turned out to be 379 ng/mL. For the same compound, the result (in data set [2]; in data set [3]; in the data set filed under Homo sapiens [4]; in the data set listed under Homo sapiens [5]) was inactive. Besides, the Activity entry at Cytochrome P450 2D6, at Cytochrome P450 2C9 and at Cytochrome P450 1A2 was “Not Active” each time. On Cholinesterase, this compound returned an IC50 greater than 50 µM.

The term IC50 denotes the point on the concentration scale where inhibition reaches its midpoint. A lower IC50 goes with greater potency in that assay.
